Published values pooled from the literature.
Lines come from different studies, so protocols differ.
CNR2: Cannabinoid receptor 2 (CNR2, Homo sapiens, UniProt P34972)
F10: Coagulation factor X (F10, Homo sapiens, UniProt P00742)
Ribonuclease H1: Ribonuclease H1 (Homo sapiens, UniProt O60930)

CC(C)(NC(=O)c1nn(CCCCC#N)c2ccccc12)c1cccc(C(N)=O)c1 — Ki (CNR2; ligand displacement, radioligand; cell membranes): 780 nM
CS(=O)(=O)N[C@@H](CCC(N)=O)C(=O)N[C@@H](Cc1ccccc1)C(=O)N[C@@H](CCCNC(=N)N)C(=O)c1nc2ccccc2s1 — Ki (F10; cell-free assay): 16 nM
COc1ccc(-c2cccc(Nc3cc(=O)n(O)c(=O)n3C)c2)cc1 — IC50 (Ribonuclease H1; enzyme activity, inhibitor): > 10000 nM
CCCCC/C=C\C/C=C\C/C=C\Cc1ccccc1CCCC(=O)N[C@H](C)CO — EC50 (CNR2; cAMP, agonist): 12.5 nM
CC(C)(NC(=O)c1nn(Cc2ccc(C#N)cc2)c2ccccc12)c1cccc(C(N)=O)c1 — Ki (CNR2; ligand displacement, radioligand; cell membranes): 290 nM
Cc1ccc(NC(=O)c2c(Nc3ccccc3)[nH]c(=O)n(O)c2=O)cc1 — IC50 (Ribonuclease H1; enzyme activity, inhibitor): > 10000 nM
CCOC(=O)c1ccc(OC(=O)CCCCCN=C(N)N)cc1 — IC50 (F10; enzyme activity, inhibitor): 790 nM
CCCCCc1ccccc1C/C=C\C/C=C\C/C=C\CCCC(=O)N[C@H](C)CO — EC50 (CNR2; cAMP, agonist): 678 nM
CC(C)(NC(=O)c1nn(CCCCCF)c2ccccc12)c1cccc(C(N)=O)c1 — Ki (CNR2; ligand displacement, radioligand; cell membranes): 130 nM
N=C(N)NCCC[C@H](NC(=O)[C@H](Cc1ccccc1)NC(=O)[C@H](CCC(N)=O)NC(=O)OCc1ccccc1)C(=O)c1nccs1 — Ki (F10; cell-free assay): 16 nM
COc1cc2c(cc1OC)CN(CCc1ccc(NC(=O)c3cccc4c(=O)c5cccc(OC)c5[nH]c34)cc1)CC2 — Ki (D(1B) dopamine receptor (DRD5, Homo sapiens, UniProt P21918); cell-free assay): > 10000 nM
CC[C@H](C)[C@@H](C(=O)N1CCC[C@H]1c1nccs1)N(C)C(=O)[C@H](CC(C)C)N(C)C(=O)[C@H](Cc1ccc(OC)cc1)N(C)C(=O)/C=C(\C)OC — IC50 (CNR2; β-arrestin recruitment, antagonist): 17700 nM
CCCCC/C=C\[C@H](C)/C=C\C/C=C\Cc1ccccc1CCCC(=O)N[C@H](C)CO — EC50 (CNR2; β-arrestin recruitment, agonist): 213 nM
N#CC(C#N)=Cc1ccc([N+](=O)[O-])c(O)c1 — Kd (Casein kinase I isoform alpha (CSNK1A1, Homo sapiens, UniProt P48729); binding, SPR): > 50000 nM
O=c1c(-c2ccccc2)c(O)c2cc(-c3cccc(-c4ccccc4)c3)cnc2n1O — IC50 (Ribonuclease H1; enzyme activity, inhibitor): > 10000 nM
CCCCC/C=C\[C@H](C)/C=C\C/C=C\Cc1ccccc1CCCC(=O)OC(CO)CO — EC50 (CNR2; cAMP, agonist): 1130 nM
